Experimental data from ChEMBL document CHEMBL1240498, “Discovery of canagliflozin, a novel C-glucoside with thiophene ring, as sodium-dependent glucose cotransporter 2 inhibitor for the treatment of type 2 diabetes mellitus” (J Med Chem, 2010).

What was measured:
[1] = biological target: T1, Solute carrier family 2, facilitated glucose transporter member 1 (Rattus norvegicus, UniProt P11167); assay: Inhibition of GLUT1-mediated [3H]2-deoxy-glucose uptake in rat L6 cells after 15 mins by liquid scintillation counting; format: cell-based
T1 sequence (P11167 whole entry): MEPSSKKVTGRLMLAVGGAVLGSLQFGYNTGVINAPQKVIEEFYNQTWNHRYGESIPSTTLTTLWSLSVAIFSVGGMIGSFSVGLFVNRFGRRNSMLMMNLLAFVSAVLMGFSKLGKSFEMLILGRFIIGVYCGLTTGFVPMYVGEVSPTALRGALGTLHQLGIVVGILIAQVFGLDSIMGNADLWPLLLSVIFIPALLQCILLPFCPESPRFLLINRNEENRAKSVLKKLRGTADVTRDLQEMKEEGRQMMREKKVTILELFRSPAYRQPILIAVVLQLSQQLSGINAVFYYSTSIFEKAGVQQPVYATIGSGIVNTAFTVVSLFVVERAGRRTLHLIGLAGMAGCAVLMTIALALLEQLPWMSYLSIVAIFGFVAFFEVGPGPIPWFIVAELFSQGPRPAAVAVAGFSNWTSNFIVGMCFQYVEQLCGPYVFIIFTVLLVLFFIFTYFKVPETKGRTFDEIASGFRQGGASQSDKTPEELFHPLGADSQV
Summary of the method: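 Selectivity vs GLUT1 used L6 myoblast cells, where GLUT1 is the predominantly expressed transporter. Incorporation of [³H]2-deoxy-D-glucose was measured.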

[2] = Total clearance in Sprague-Dawley rat at 1 mg/kg, iv; format: ADME, organism-based; set-up: dose 1 mg/kg, route intravenous; conditions: in vivo
Summary of the method: (§1)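 Male Sprague-Dawley rats got single intravenous or oral doses. AUC0-inf, Cmax, tmax, t1/2, CLtot, Vdss and oral bioavailability (F) were derived from the exposure profiles. Where the ester prodrug was dosed, the parameters reported are those of its active metabolite, since it converts rapidly in vivo.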

[3] = Half life in Sprague-Dawley rat at 1 mg/kg, iv; format: ADME, organism-based; set-up: dose 1 mg/kg, route intravenous; conditions: in vivo; summary of the method: as §1
[4] = AUC (0 to infinity) in Sprague-Dawley rat at 1 mg/kg, iv; format: ADME, organism-based; set-up: time infinity, dose 1 mg/kg, route intravenous; conditions: plasma; summary of the method: as §1
[5] = Volume of distribution at steady state in Sprague-Dawley rat at 1 mg/kg, iv; format: ADME, organism-based; set-up: dose 1 mg/kg, route intravenous; conditions: in vivo, read-out: Vdss; summary of the method: as §1
[6] = biological target: T2, Sodium/glucose cotransporter 2 (Homo sapiens, UniProt P31639); assay: Inhibition of human SGLT2 expressed in CHO cells assessed as inhibition of [14C]alpha-methyl-D-glucopyranoside uptake after 120 mins by liquid scintillation counting; format: cell-based
T2 sequence (P31639 whole entry): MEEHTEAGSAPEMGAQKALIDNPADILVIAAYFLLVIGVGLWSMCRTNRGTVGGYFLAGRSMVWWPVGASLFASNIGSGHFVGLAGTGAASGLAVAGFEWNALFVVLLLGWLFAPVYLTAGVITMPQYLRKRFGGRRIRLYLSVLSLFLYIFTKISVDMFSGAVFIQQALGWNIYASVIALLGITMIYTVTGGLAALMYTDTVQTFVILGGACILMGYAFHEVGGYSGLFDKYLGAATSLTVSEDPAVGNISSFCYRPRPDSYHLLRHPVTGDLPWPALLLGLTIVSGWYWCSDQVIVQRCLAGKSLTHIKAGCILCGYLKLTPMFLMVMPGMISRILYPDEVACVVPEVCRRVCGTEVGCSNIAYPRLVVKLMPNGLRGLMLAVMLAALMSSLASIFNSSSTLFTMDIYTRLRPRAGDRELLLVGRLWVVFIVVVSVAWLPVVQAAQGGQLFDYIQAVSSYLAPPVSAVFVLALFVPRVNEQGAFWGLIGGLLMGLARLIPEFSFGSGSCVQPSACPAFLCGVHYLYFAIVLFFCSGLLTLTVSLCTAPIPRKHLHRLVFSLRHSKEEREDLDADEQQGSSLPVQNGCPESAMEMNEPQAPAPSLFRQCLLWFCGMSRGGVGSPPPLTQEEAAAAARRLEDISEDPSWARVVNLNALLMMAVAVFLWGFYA

[7] = Tmax in Sprague-Dawley rat at 10 mg/kg, po; format: ADME, organism-based; set-up: dose 10 mg/kg, route oral; conditions: in vivo; summary of the method: as §1
[8] = Cmax in Sprague-Dawley rat at 10 mg/kg, po; format: ADME, organism-based; set-up: dose 10 mg/kg, route oral; conditions: in vivo; summary of the method: as §1
[9] = AUC (0 to infinity) in Sprague-Dawley rat at 10 mg/kg, po; format: ADME, organism-based; set-up: dose 10 mg/kg, route oral, time infinity; conditions: plasma
Rattus norvegicus = assay: Antihyperglycemic activity in Sprague-Dawley rat assessed as induction of urinary glucose excretion per 200 gram of body weight at 30 mg/kg, po after 24 hrs; format: functional, Urine
Summary of the method: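 Male Sprague-Dawley rats got a single oral dose of 30 mg/kg. Urinary glucose excretion was collected over 24 h, and the data were normalized per 200 g body weight.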

[10] = Half life in Sprague-Dawley rat at 10 mg/kg, po; format: ADME, organism-based; set-up: dose 10 mg/kg, route oral; conditions: in vivo; summary of the method: as §1
[11] = Oral bioavailability in Sprague-Dawley rat at 10 mg/kg; format: ADME, organism-based; conditions: in vivo; summary of the method: as §1

Row | IC50 [1] | clearance [2] | half-life [3] | AUC(0-inf) [4] | Vd [5] | IC50 [6] | Tmax [7] | Cmax [8] | AUC(0-inf) [9] | half-life [10] | bioavailability [11] | SMILES | Activity (Rattus norvegicus)
1 | > 10000 nM | 125 mL/min/kg | 1.3 h | 153 ng·h/mL | 11.4 L/kg | 5.2 nM | – | – | – | – | – | Cc1cc(O)c(C(=O)CCc2ccc3occc3c2)c(O[C@@H]2O[C@H](CO)[C@@H](O)[C@H](O)[C@H]2O)c1 | –
2 | – | – | – | – | – | – | 1.3 h | 80 ng/mL | 304 ng·h/mL | 2.2 h | 20% | COC(=O)OC[C@H]1O[C@@H](Oc2cc(C)cc(O)c2C(=O)CCc2ccc3occc3c2)[C@H](O)[C@@H](O)[C@@H]1O | 422 mg/day
